Screens deposited in PubChem by several laboratories.
Efa HMGR inh: inhibitors of E. faecalis class II HMGR, primary screen, biochemical, Enterococcus faecalis | inhibition, % at 10 µM | HMG-CoA reductase (Enterococcus faecalis, mvaE) | 190,000 compounds, 0.41% hits | purified E. faecalis HMGR, NADPH absorbance 340 nm kinetic;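 active means inhibition above a set limit, the median over all tested compounds plus 3 SD, cut at about 9.5% in these data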;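 further: enzyme runs in reverse so mevalonate oxidation gives rising NADPH absorbance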
TNF necrop inh: inhibitors of TNF-alpha triggered necroptosis, primary screen, cell-based, Jurkat FADD-/-, single concentration; Jurkat FADD-/- TNF necroptosis rescue, ATP luminescence, 24 h; 0 = TNF only, 100 = no-TNF cells; activation (protection from cell death), % at 10 µM; 220,000 compounds, 0.068% hits; AID 463075, 2010;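 active means activation, meaning protection from cell death, of at least 50% relative to plate controls; inactive means activation below 50%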;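 further: necroptosis triggered by 40 ng/mL TNF-alpha added together with compound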
Rad51 HR inh: human RAD51 strand exchange inhibitors, primary screen, biochemical, fluorescence; inhibition, % at 10 µM; DNA repair protein RAD51 homolog 1 (Homo sapiens), Q06609; AID 1385, 2008; 200,000 compounds, 0.085% hits; hRad51 DNA strand exchange, fluorescence dequenching;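 active means inhibition above 40% at the single screening dose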
Target sequence (Q06609 whole entry, looked up): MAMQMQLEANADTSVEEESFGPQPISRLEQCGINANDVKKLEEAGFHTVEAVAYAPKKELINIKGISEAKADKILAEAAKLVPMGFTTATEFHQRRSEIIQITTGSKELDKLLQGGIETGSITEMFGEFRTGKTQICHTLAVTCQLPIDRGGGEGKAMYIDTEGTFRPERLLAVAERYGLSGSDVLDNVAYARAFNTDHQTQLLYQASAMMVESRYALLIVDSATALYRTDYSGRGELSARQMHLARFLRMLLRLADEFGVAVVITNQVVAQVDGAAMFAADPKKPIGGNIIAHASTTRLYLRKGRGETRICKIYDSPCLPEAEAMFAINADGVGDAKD
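Material: Human Rad51 nucleoprotein filaments preassembled on unlabelled ssDNA | Also added: Labelled 47-mer dsDNA for strand exchange | Dosing: Single dose, 10 µM final compound | Schedule: 30-min compound preincubation and 15-min exchange, both room temperature | Technique: Fluorescence dequenching at 485/520 nm | Measure: Percent inhibition relative to plate controls and blanks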
zVAD death inh: inhibitors of zVAD-triggered necroptosis, primary screen, L929 cells. viability rescue, % at 10 µM. L929 zVAD necroptosis rescue, ATP luminescence, 24 h; with zVAD 60 µM. 220,000 compounds, 0.38% hits;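 active means activation, scaled between plate controls, above about 75%, limit read from the data; inactive means activation under that limit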
PERK inh: block of dimerizer-induced PERK translation repression, primary screen, PERK inhibitor project, CHO PERK-DD cells, SEAP luminescence, HTS; Eukaryotic translation initiation factor 2-alpha kinase 3 (Homo sapiens), Q9NZJ5; CHO PERK-DD fusion, SEAP luminescence translation reporter; inhibition, % at 5.6 µM; 220,000 compounds, 0.17% hits; AID 1416, 2008;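 active means inhibition above the mean inhibition of all tested compounds plus 3 SD, set separately per screening campaign, cut at about 2.9% in these data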;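 further: PERK kinase domain activated by AP20187 dimerizer at 100 nM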
zVAD necrop conf: inhibitors of zVAD-triggered necroptosis in L929, confirmation, L929 cells, duplicate runs. shares compounds with zVAD death inh. 760 compounds, 16% hits. AID 463117, 2010. activation (protection from necroptosis), % at 10 µM. L929 zVAD-induced necroptosis rescue, ATP luminescence, 24 h;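 active means mean protection from necroptosis of at least 50% over duplicate tests; inactive means mean protection below 50%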
Hits are given with their value; - = inactive; . = no result given. Shown are actives, neighbours in structure and some others; about 1% of the full set was active somewhere.

SMILES	Efa HMGR inh	TNF necrop inh	Rad51 HR inh	zVAD death inh	PERK inh	zVAD necrop conf
O=C(OCC(=O)N1c2ccccc2Sc2ccccc21)c1ccc[n+]([O-])c1	-	-	-	-	-	.
Cc1[nH][nH]c(=O)c1C(c1c(C)[nH][nH]c1=O)c1cn(Cc2cccc3ccccc23)c2ccccc12	.	-	-	-	-	.
O=C(NCc1nc2ccccc2[nH]1)C1=C[C@H](c2coc3ccccc3c2=O)C[C@H](OCCCCO)O1	.	.	-	.	.	.
O=C(COc1ccccc1)n1nc(-c2ccc(Cl)cc2)nc1NCc1ccco1	-	-	-	82.6	-	-
NC(=O)c1c(-c2ccccc2)oc2ccc(O)cc12	-	-	-	84.8	-	-
O=C(N/N=C\c1cccc(Cl)c1)c1n[nH]c2c1CCCC2	-	-	-	83	-	-
C=C1C(=O)[C@@]23[C@H](O)C[C@@H]4C(C)(C)CC[C@H](O)[C@@]4(C)[C@@H]2CC[C@@H]1[C@H]3O	-	-	-	121	-	78
COc1ccc(-c2noc(-c3ccoc3C)n2)cc1	-	-	-	-	-	.
COc1cccc2c1OCC(C(=O)O)C2 (centres undefined)	-	-	-	-	-	.
NC(=O)NC(=O)COC(=O)[C@H](Cc1ccccc1)NC(=O)c1cccs1	-	-	-	-	-	.
Cc1cc(NO)c(C(C)C)cc1N=O	-	-	-	78.1	-	-
CC1CN(S(=O)(=O)c2ccc(C(=O)Nc3nccs3)cc2)CC(C)O1 (centres undefined)	.	-	-	83.8	-	-
Cc1[nH][nH]c(=O)c1C(c1c(C)[nH][nH]c1=O)c1cn(C)c2ccccc12	.	-	-	79.8	-	-
O=C(Cc1ccc(Cl)cc1Cl)OCC(=O)N1CCN(C(=O)c2ccco2)CC1	-	-	-	76	-	-
Cn1c(=O)n(C)c2cc(NC(=O)CCl)ccc21	-	-	-	83	-	-
Cc1cc(C(=O)OCC(=O)N2CCN(C(=O)c3ccco3)CC2)c(C)n1-c1ccc(F)cc1	-	-	-	87	-	-
O=C(Nc1cnccn1)Nc1ccc(Cl)cc1Cl	-	-	-	80.1	-	-
O=C(/C=C/c1cn(CC(O)CN2CCOCC2)c2ccccc12)c1cccs1 (centres undefined)	.	-	-	-	-	.
COC(=O)c1ccccc1NC(=O)Nc1cc(C)ccn1	-	-	-	-	-	.
N#CCc1nn(-c2ccccc2)c2ncnc(N)c12	.	-	-	-	-	.
O=C(Nc1ccccc1)C1=C[C@@H](c2coc3ccccc3c2=O)C[C@@H](OCc2ccc(CO)cc2)O1	-	-	.	-	-	.
CCOc1ccc(CC(=O)NNC(=O)/C=C/C(=O)O)cc1	.	-	-	-	-	.
O=C(O)CC/C(=N/NC(=O)c1cccs1)c1ccccc1	-	-	.	-	-	.
Brc1ccc2[nH]c3c(NCc4ccccn4)ncnc3c2c1	.	-	-	75	-	-
O=C(Nc1cccc(Oc2ccc3c(c2)C(=O)NC3=O)c1)c1cccs1	-	-	-	87	-	-
COC(=O)c1ccc(-c2ccc(/C=N/N3C(=O)C4C5C=CC(CC5)C4C3=O)o2)cc1 (centres undefined)	-	-	-	83	-	-
c1ccc(Nc2nc(N3CCCCC3)nc(N3CCNCC3)n2)cc1	-	-	-	77.3	-	-
CCn1cc(C(=O)O)c(=O)c2cc(F)c(N3CCN(C(=S)NC(=O)c4ccccc4Cl)CC3)cc21	.	-	-	-	-	.
O=C(c1ccco1)n1nc(-c2ccc(Cl)cc2)nc1NCc1ccco1	-	-	-	-	-	.
